The record followed here is ChEMBL document CHEMBL4354879, “Bioisosteric Discovery of NPA101.3, a Second-Generation RET/VEGFR2 Inhibitor Optimized for Single-Agent Polypharmacology” (J Med Chem, 2020).

The target in series [1] is Centrosomal protein 43/RET (Homo sapiens) (UniProt P07949+O95684). The experiment in a line: Inhibition of FGFR1OP/RET isoform 9 (unknown origin) expressed in mouse NIH/3T3 cells assessed as reduction in RET phosphorylation at Y1062 residue at 1 to 100 nM measured after 2 hrs by Western blot analysis. The series is classed as cell-based. In outline: (§1)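 Serum-starved RAT1 (RET point mutants) or NIH3T3 (RET rearrangements) cells expressing short RET-9 isoform, treated 2 h; 50 μg total lysate immunoblotted with anti-phospho-Y1062 and anti-phospho-Y905 RET antibodies, normalized to total RET; ECL detection. Compound from 50 mM DMSO stock diluted in growth medium.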

Series [2] deals with T1, Macrophage colony-stimulating factor 1 receptor (Homo sapiens, UniProt P07333). Put plainly: Binding affinity to wild-type human partial length CSF1R (I564 to S939 residues) expressed in bacterial expression system at 100 nM by Kinomescan method relative to control.
A short description of series [3]: Cytotoxicity against RET deficient human Nthy-ori 3-1 cells supplemented with fresh medium containing compound for every 2 to 3 days measured during compound dosing. The series is classed as cell-based. Summed up:
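Human RET-negative lines were seeded in six-well plates at 10000 cells/well, in 5% FCS (Nthy-ori-3-1) or 10% FCS (BCPAP, 8505-C, CALU-1, A549, PC-9). Drug or vehicle was added the day after plating, with medium changed every 2–3 days. Cells were counted every 2–3 days. IC50 was fitted from the last day of the growth curves.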

The target of series [4] is Tyrosine-protein kinase FRK (Homo sapiens) (UniProt P42685). The experiment in a line: Binding affinity to wild-type human partial length FRK (A215 to F503 residues) expressed in bacterial expression system at 100 nM by Kinomescan method relative to control.
Series [5] has as its system Proto-oncogene tyrosine-protein kinase receptor Ret (Homo sapiens), P07949 [A883F]. The experiment in a line: Inhibition of RET isoform 9 A883F mutant (unknown origin) expressed in rat Rat1 assessed as reduction in RET phosphorylation at Y1062 residue at 1 to 100 nM measured after 2 hrs by Western blot analysis. Format: cell-based. Summed up:
as §1

For series [6], the target named is Tyrosine-protein kinase HCK (Homo sapiens) (UniProt P08631). The experiment in a line: Binding affinity to wild-type human full length HCK (M22 to P526 residues) expressed in bacterial expression system at 100 nM by Kinomescan method relative to control.
A short description of series [7]: Toxicity in BALB/c nu/nu mouse assessed as change in albumin level at 10 mg/kg, po administered daily for 7 days. Conditions: in vivo, 168 h. The series is classed as organism-based. In outline:
(§2)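 Mice dosed orally with 10 mg/kg/day for 7 days; standard blood markers of organ damage measured.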

Series [8] has as its target T1, Macrophage colony-stimulating factor 1 receptor. Put plainly: Inhibition of recombinant human His-tagged CSF1R cytoplasmic domain (538 to 910 residues) expressed in baculovirus expression system using peptide substrate preincubated for 60 mins followed by substrate addition by microfluidic assay.
Series [9] deals with T2, SHC-transforming protein 1 (Homo sapiens) (UniProt P29353).
T2 sequence (whole entry): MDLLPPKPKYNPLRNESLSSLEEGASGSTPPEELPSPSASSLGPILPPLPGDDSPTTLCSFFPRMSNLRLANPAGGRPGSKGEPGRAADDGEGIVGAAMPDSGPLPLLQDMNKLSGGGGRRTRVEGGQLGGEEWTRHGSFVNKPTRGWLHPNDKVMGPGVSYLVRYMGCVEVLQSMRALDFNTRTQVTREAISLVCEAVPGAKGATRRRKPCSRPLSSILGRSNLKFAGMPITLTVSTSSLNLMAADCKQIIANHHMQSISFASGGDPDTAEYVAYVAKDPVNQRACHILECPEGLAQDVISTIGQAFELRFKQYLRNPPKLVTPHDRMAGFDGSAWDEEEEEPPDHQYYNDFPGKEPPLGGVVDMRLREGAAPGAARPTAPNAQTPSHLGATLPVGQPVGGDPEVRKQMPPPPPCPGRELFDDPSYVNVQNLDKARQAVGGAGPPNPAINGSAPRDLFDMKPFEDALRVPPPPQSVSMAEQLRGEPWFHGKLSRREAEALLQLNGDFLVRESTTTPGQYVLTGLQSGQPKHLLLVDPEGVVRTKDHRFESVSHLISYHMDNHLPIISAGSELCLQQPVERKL
Put plainly: Effect on SHC phosphorylation in RET deficient human BCPAP cells at 1 to 100 nM measured after 2 hrs by western blot analysis. The series is classed as cell-based.

Series [10] deals with Voltage-gated inwardly rectifying potassium channel KCNH2 (Homo sapiens, UniProt Q12809). Put plainly: Inhibition of human ERG expressed in HEK293 cells by patch clamp assay.
The test system of series [11] is Proto-oncogene tyrosine-protein kinase receptor Ret (Homo sapiens), P07949 [C634R]. Put plainly: Inhibition of RET […] C634R mutant (unknown origin) expressed in mouse BAF3 cells assessed as reduction in RET phosphorylation at Y1062 residue at 0.3 to 30 nM measured after 2 hrs by Western blot analysis. The series is classed as cell-based. Summed up:
(§3)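 Ba/F3 cells stably expressing long-isoform RET-51 mutants (electroporation), cultured in RPMI/10% FCS without IL-3; RET phosphorylation read by Western blot with anti-phospho-Y905 and anti-phospho-Y1062 antibodies, ECL detection.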

Series [12] has as its system Proto-oncogene tyrosine-protein kinase receptor Ret (Homo sapiens), P07949 [M918T]. The experiment in a line: Inhibition of RET isoform 9 M918T mutant (unknown origin) expressed in rat Rat1 assessed as reduction in RET phosphorylation at Y1062 residue at 1 to 100 nM measured after 2 hrs by Western blot analysis. Format: cell-based. Summed up: as §1
Series [13] has as its system Proto-oncogene tyrosine-protein kinase receptor Ret (Homo sapiens), P07949 [C634R]. The experiment in a line: Inhibition of RET isoform 9 C634R mutant (unknown origin) expressed in rat Rat1 assessed as reduction in RET phosphorylation at Y1062 residue at 3 nM measured after 2 hrs by Western blot analysis. The series is classed as cell-based. In outline: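 RAT1 fibroblasts expressing RET-9 C634R, serum-starved, treated 2 h with 0.1–10.0 nM; 50 μg lysate blotted for RET pY905 and pY1062, normalized to total RET; ECL detection.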

Series [14] has as its target NT-3 growth factor receptor (Homo sapiens) (UniProt Q16288). Put plainly: Binding affinity to wild-type human partial length TRKC (Q531 to G825 residues) expressed in mammalian expression system at 100 nM by Kinomescan method relative to control.
A short description of series [15]: Toxicity in BALB/c nu/nu mouse assessed as change in alanine transaminase level at 10 mg/kg, po administered daily for 7 days. Format: organism-based. The settings on record: in vivo, 168 h. Summed up: as §2
Series [16] can be described thus: Toxicity in BALB/c nu/nu mouse assessed as change in blood urea nitrogen level at 10 mg/kg, po administered daily for 7 days. Format: organism-based. The settings on record: in vivo, 168 h. In outline:
as §2

Series [17] has as its system Proto-oncogene tyrosine-protein kinase receptor Ret (Homo sapiens), P07949 [C634R]. The experiment in a line: Inhibition of RET […] C634R mutant (unknown origin) expressed in mouse BAF3 cells assessed as reduction in RET phosphorylation at Y905 residue at 0.3 to 30 nM measured after 2 hrs by Western blot analysis. Format: cell-based. In outline: as §3
In another series the test system is Mus musculus. The experiment in a line: In vivo inhibition of RET isoform 9 C634Y mutant transfected in mouse NIH/3T3 cells implanted BALB/c nu/nu mouse assessed as reduction in RET phosphorylation at Y1062 residue at 3 mg/kg, po administered once daily via gavage for 2 days measured 3 hrs post-last dose by Western blot analysis.

Activity calls are given as the source filed them. The rule behind the calls is not given here. Where only a bound is given, the exact number is not on record here.

Chain of Proto-oncogene tyrosine-protein kinase receptor Ret (Homo sapiens), P07949 [C634R] (P07949 whole entry C634R, canonical isoform): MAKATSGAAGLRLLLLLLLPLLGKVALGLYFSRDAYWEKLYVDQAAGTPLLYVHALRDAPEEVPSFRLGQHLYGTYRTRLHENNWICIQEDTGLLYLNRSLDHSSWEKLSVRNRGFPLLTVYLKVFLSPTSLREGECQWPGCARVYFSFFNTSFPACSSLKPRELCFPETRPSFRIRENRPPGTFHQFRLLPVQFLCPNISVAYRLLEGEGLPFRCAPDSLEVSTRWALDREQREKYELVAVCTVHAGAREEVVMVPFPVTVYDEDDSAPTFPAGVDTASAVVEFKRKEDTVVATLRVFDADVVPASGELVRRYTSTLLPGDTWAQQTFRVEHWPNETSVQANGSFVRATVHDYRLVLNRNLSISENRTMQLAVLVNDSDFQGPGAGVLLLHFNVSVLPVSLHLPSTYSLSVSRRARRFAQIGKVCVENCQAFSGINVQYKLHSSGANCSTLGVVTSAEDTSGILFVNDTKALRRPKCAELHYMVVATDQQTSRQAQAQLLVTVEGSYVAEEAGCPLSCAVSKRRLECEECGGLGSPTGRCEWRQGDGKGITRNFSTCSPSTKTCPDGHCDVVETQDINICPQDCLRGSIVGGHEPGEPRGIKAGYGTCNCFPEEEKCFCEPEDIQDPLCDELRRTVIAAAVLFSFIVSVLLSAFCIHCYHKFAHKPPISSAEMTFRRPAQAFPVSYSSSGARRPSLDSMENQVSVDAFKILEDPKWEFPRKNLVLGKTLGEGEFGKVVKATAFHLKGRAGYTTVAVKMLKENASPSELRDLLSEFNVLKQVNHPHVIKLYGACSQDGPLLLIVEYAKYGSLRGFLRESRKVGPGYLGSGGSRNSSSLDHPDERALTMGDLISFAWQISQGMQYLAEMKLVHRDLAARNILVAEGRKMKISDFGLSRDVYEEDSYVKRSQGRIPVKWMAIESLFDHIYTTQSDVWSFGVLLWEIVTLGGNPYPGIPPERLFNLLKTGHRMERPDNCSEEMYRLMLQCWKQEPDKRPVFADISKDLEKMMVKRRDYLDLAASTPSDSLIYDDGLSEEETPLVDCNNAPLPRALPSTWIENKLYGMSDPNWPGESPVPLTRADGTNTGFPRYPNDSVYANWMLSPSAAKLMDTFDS
T1 sequence (P07333 whole entry, the tested form may be a part): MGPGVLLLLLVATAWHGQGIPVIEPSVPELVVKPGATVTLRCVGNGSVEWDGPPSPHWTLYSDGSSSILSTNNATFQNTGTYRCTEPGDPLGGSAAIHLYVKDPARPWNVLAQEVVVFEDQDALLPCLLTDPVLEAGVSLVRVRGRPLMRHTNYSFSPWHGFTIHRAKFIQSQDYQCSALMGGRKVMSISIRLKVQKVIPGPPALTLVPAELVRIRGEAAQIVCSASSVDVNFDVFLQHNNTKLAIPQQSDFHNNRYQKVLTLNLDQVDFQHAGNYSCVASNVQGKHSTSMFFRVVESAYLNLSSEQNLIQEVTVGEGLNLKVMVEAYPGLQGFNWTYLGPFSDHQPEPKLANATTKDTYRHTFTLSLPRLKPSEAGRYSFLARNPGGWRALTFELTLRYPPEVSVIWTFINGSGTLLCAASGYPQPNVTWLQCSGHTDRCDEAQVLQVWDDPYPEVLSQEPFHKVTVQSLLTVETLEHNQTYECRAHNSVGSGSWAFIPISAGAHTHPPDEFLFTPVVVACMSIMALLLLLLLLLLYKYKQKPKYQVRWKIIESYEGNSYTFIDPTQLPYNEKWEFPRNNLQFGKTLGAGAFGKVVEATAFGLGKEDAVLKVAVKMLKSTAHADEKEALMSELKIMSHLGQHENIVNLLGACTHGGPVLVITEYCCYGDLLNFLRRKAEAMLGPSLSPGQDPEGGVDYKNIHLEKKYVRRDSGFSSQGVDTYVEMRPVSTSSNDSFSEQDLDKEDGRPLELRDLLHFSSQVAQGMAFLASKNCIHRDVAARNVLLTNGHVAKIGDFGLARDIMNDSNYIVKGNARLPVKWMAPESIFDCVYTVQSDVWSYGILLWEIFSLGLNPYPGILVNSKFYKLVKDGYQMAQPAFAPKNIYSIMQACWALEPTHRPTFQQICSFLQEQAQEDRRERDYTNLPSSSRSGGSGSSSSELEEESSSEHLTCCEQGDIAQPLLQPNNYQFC
Chain of Centrosomal protein 43/RET (Homo sapiens) (O95684 whole entry, looked up, canonical isoform): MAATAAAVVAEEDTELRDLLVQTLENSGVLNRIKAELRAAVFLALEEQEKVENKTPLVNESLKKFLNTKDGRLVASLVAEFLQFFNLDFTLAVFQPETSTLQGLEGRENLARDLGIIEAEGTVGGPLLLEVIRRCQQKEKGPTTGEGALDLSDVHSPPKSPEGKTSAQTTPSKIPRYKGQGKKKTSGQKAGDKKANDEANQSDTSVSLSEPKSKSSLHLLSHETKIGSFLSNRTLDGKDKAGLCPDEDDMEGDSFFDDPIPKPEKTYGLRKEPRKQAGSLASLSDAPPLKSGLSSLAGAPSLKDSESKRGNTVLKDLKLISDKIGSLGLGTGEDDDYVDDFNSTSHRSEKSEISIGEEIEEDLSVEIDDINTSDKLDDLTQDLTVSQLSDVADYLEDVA
Chain of Centrosomal protein 43/RET (Homo sapiens) (P07949 whole entry, looked up, canonical isoform): as the sequence (P07949 whole entry C634R, canonical isoform) above, with R634C counted along it
Chain of Tyrosine-protein kinase FRK (Homo sapiens) (P42685 whole entry, the tested form may be a part, canonical isoform): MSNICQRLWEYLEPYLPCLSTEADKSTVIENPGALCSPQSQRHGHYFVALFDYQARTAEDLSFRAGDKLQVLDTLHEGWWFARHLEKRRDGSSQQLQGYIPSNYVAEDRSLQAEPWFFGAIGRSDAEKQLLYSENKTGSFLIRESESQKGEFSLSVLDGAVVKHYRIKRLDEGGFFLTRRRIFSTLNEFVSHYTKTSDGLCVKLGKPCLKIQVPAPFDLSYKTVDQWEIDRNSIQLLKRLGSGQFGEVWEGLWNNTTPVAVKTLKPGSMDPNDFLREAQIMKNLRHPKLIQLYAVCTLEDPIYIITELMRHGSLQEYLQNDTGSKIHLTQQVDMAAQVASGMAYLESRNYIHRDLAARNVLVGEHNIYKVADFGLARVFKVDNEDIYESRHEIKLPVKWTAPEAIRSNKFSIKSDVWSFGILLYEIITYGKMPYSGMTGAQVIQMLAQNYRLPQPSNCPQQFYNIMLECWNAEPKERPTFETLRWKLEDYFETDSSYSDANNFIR
Chain of Tyrosine-protein kinase HCK (Homo sapiens) (P08631 2-526 limits assumed): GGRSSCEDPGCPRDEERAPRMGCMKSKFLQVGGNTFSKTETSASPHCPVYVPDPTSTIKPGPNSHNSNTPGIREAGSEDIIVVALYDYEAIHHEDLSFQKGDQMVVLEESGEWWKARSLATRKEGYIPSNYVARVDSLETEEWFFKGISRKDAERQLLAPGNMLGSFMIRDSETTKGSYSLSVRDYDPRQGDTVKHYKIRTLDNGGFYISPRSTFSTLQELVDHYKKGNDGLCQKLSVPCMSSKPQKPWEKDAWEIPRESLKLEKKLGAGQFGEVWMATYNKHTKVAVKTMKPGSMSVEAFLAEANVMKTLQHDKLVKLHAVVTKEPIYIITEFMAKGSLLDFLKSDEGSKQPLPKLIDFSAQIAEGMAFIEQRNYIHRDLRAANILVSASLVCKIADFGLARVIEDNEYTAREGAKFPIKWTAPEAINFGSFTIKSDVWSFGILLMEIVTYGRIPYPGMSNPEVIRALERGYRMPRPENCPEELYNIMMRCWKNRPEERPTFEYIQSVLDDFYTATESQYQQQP
Chain of NT-3 growth factor receptor (Homo sapiens) (Q16288 32-839 limits assumed): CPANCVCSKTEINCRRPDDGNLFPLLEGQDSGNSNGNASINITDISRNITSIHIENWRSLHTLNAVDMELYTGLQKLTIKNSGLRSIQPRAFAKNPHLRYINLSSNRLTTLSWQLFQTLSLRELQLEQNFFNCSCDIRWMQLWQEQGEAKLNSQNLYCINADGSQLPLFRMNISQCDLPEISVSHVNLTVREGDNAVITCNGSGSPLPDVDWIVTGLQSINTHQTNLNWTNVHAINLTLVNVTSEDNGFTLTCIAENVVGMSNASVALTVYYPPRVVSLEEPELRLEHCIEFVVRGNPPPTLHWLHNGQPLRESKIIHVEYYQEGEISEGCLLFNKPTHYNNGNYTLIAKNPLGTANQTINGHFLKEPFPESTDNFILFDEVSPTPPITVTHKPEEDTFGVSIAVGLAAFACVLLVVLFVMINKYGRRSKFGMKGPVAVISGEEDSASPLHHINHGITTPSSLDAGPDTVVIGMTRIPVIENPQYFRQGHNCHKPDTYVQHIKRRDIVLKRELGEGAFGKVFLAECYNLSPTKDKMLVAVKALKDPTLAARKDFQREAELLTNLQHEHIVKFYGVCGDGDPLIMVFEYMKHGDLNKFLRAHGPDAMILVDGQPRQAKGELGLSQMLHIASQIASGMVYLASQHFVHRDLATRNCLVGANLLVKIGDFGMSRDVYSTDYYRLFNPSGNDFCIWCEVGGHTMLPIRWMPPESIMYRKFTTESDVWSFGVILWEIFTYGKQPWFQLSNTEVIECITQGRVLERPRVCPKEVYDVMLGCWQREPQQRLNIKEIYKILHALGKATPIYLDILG
Chain of Proto-oncogene tyrosine-protein kinase receptor Ret (Homo sapiens), P07949 [A883F] (P07949 whole entry A883F, canonical isoform): as the sequence (P07949 whole entry C634R, canonical isoform) above, with R634C, A883F counted along it
Chain of Proto-oncogene tyrosine-protein kinase receptor Ret (Homo sapiens), P07949 [M918T] (P07949 whole entry M918T, canonical isoform): as the sequence (P07949 whole entry C634R, canonical isoform) above, with R634C, M918T counted along it

In the case of `CC(C)(C)c1cc(NC(=O)Cc2ccc(-n3cnc4cc(-c5ccc(S(C)(=O)=O)cc5)ccc43)cc2)no1`, the inhibition entry (in series [1]; in series [5]; in series [11]; in [12]; in [17]; in the series on Mus musculus) was “Active” each time. Besides, the Activity was greater than 90% in [2]; greater than 90% in series [4]; greater than 90% in [6]; “Non-Toxic” in series [7]; greater than 90% in [14]; “Non-Toxic” in [15]. Also, in [16], the Activity result is given as “Non-Toxic”. For the same compound, the results for the 50% inhibitory concentration (IC50) in [3], in series [8] and in series [10] were greater than 100 nM, 46 nM and 7570 nM, respectively. For the same compound, in [9], the result was inactive. Further, the inhibition in [13] was 100%.
